Data taken from ChEMBL document CHEMBL4364260, “Discovery of Ziresovir as a Potent, Selective, and Orally Bioavailable Respiratory Syncytial Virus Fusion Protein Inhibitor” (J Med Chem, 2019).
Activity calls are given as the source filed them. The rule behind the calls is not given here.

Experiments:
[1] = Half-life in cynomolgus monkey at 2 mg/kg, iv; type: ADME, organism-based, Macaca fascicularis; settings: in vivo
Method in brief: (§1)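 Cynomolgus monkeys got single doses of 2 mg/kg iv and 10 mg/kg po as a solution in 12.5% captisol in water. Plasma CL, Vss, iv T1/2, AUC and oral F were derived.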

[2] = system: Influenza A virus; assay: Antiviral activity against Influenza A virus H1N1 infected in human Hep2 cells assessed as reduction in virus induced cytopathic effect after 5 days by CCK-8 assay; type: functional; settings: H1N1, HEp-2, 120 h
[3] = Half-life in CD-1 mouse plasma at 10 mg/kg/day, po administered via gavage and measured up to 24 hrs by LC/MS/MS analysis; type: ADME, organism-based
[4] = AUC (0 to 24 hrs) in cynomolgus monkey at 10 mg/kg, po; type: ADME, organism-based, Macaca fascicularis; parameters: dose 10 mg/kg, time < 24 hr, route oral; settings: in vivo
Method in brief: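 Single-dose PK. Dog received 1 mg/kg iv or 10 mg/kg po, and cynomolgus monkey received 2 mg/kg iv or 10 mg/kg po. Both were given as a solution in 12.5% captisol in water. Plasma AUC was taken from the oral arm, with CL, Vss, iv T1/2 and F also derived.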

[5] = Cmax in CD-1 mouse plasma at 10 mg/kg/day, po administered via gavage and measured up to 24 hrs by LC/MS/MS analysis; type: ADME, organism-based; parameters: dose 10 mg/kg/day, route oral
[6] = Clearance in Beagle dog at 1 mg/kg, iv or 10 mg/kg, po; type: ADME, organism-based, Canis lupus familiaris; settings: in vivo
Method in brief: (§2)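 Beagle dog single-dose PK at 1 mg/kg iv and 10 mg/kg po, dosed as a solution in 12.5% captisol in water. Plasma clearance, Vss, iv T1/2, AUC and F were reported.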

[7] = system: Enterovirus; assay: Antiviral activity against Rhinovirus infected in human Hep2 cells assessed as reduction in virus induced cytopathic effect after 5 days by CCK-8 assay; type: functional, organism-based
[8] = system: Human orthopneumovirus; assay: Antiviral activity against Human respiratory syncytial virus A2 infected in human Hep2 cells assessed as reduction in virus induced cytopathic effect after 5 days by CCK-8 assay; type: functional, organism-based; settings: A2, HEp-2, 120 h
Method in brief: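 CPE protection assay in HEp-2 cells, 6000 per well, infected next day with RSV at MOI 0.02 to give about 90% cytopathic effect after 5 days. Serial compound dilutions were present during incubation. Cell viability was measured by CCK-8 at day 5 to give EC50.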

[9] = Half-life in Wistar-Han rat at 2 mg/kg, iv administered as single dose and measured up to 24 hrs by LC/MS/MS analysis; type: ADME, organism-based; settings: in vivo
Method in brief: (§3)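 Male Wistar-Han rats, single dose, 2 mg/kg iv and 10 mg/kg po, run by standard procedures.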

[10] = Clearance in CD-1 mouse at 5 mg/kg, iv or 50 mg/kg, po; type: ADME, organism-based; settings: in vivo
Method in brief: (§4)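 Single-dose PK in CD-1 mice: 5 mg/kg iv, 50 mg/kg po. Dosed as a solution in 5% DMSO, 40% PEG400, 55% of 0.9% NaCl. Plasma CL, Vss, iv T1/2, AUC and F were derived.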

[11] = AUC (0 to 24 hrs) in Sprague-Dawley rat at 10 mg/kg, po; type: ADME, organism-based; parameters: dose 10 mg/kg, time < 24 hr, route oral; settings: in vivo
[12] = Ratio of AUC (0 to 24 hrs) in lung to plasma of CD-1 mouse at 10 mg/kg, po administered via gavage by LC-MS/MS analysis; type: ADME, organism-based; settings: read-out: Ratio AUC
[13] = AUC (0 to 24 hrs) in Wistar-Han rat at 10 mg/kg, po administered as single dose via gavage and measured up to 24 hrs by LC/MS/MS analysis; type: ADME, organism-based; parameters: dose 10 mg/kg, time < 24 hr, route oral; settings: in vivo
Method in brief: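 Single-dose PK in male Wistar-Han rats at 2 mg/kg iv or 10 mg/kg po, as a solution in 5% DMSO, 40% PEG400 and 55% 0.9% sodium chloride.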

[14] = Volume of distribution at steady state in Beagle dog at 1 mg/kg, iv or 10 mg/kg, po; type: ADME, organism-based, Canis lupus familiaris; settings: in vivo, read-out: Vdss; method in brief: as §2
[15] = Volume of distribution at steady state in Sprague-Dawley rat at 2 mg/kg, iv or 10 mg/kg, po; type: ADME, organism-based; settings: in vivo, read-out: Vdss
Method in brief: (§5)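 Rat single-dose PK: 2 mg/kg iv and 10 mg/kg po. Compound was given as a solution in 5% DMSO/40% PEG400/55% of 0.9% saline. Plasma CL, Vss, iv half-life, AUC and oral bioavailability were reported.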

[16] = Plasma clearance in Wistar-Han rat at 2 mg/kg, iv or 10 mg/kg, po administered as single dose via gavage and measured up to 24 hrs by LC/MS/MS analysis; type: ADME, organism-based; method in brief: as §3
[17] = Oral bioavailability in Sprague-Dawley rat at 10 mg/kg; type: ADME, organism-based; settings: in vivo; method in brief: as §5
[18] = AUC (0 to 24 hrs) in CD-1 mouse lung at 10 mg/kg/day, po administered via gavage and measured up to 24 hrs by LC/MS/MS analysis; type: ADME, organism-based; parameters: dose 10 mg/kg/day, time < 24 hr, route oral
[19] = Tmax in CD-1 mouse plasma at 10 mg/kg/day, po administered via gavage and measured up to 24 hrs by LC/MS/MS analysis; type: ADME, organism-based
[20] = target: Fusion glycoprotein F0 (human respiratory syncytial virus) (UniProt Q89535); assay: Inhibition of Human respiratory syncytial virus Fusion protein assessed as reduction in protein-induced syncytia formation at 0.1 uM after 3 days by microscopic method relative to control
Sequence of Fusion glycoprotein F0 (human respiratory syncytial virus) (Q89535 as listed by the source): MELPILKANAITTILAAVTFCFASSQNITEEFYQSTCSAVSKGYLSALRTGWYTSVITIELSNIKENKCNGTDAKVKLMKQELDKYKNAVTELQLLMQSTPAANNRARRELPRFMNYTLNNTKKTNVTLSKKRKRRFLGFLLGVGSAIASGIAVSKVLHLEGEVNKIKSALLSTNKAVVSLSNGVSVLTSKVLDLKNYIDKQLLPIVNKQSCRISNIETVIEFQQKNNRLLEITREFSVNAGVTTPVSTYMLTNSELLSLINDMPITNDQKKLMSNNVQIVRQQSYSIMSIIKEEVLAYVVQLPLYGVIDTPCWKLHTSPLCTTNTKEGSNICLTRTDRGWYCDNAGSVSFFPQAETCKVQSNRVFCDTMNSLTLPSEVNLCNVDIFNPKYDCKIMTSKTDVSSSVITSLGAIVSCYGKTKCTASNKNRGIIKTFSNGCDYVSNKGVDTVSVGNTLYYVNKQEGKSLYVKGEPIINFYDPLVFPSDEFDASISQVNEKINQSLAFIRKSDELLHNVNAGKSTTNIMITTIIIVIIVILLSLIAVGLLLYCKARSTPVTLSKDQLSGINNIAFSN
Method in brief: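 Serially diluted compound was added to cells expressing RSV-F. Cell-cell fusion (syncytia) was scored by microscopy three days after compound addition.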

[21] = Volume of distribution at steady state in CD-1 mouse at 5 mg/kg, iv or 50 mg/kg, po; type: ADME, organism-based; settings: in vivo, read-out: Vdss; method in brief: as §4
[22] = Antiviral activity against Human respiratory syncytial virus A strain Long infected in BALB/c mouse assessed as log reduction in virus titer in lung at 12.5 mg/kg, po BID administered up to 8 hrs for 4 days relative to control; type: functional
Method in brief: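 Six-week-old female BALB/c mice, housed specific-pathogen-free, were anesthetized intraperitoneally with ketamine/xylazine and given RSV Long strain intranasally (5×10^5 PFU in 100 µL). Oral dosing was twice daily (0 h and 8 h) for 4 days, 12 mice per group. Mice were then euthanized with CO₂ and lungs harvested for viral titer, compared with vehicle.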

[23] = Half-life in CD-1 mouse lung at 10 mg/kg/day, po administered via gavage and measured up to 24 hrs by LC/MS/MS analysis; type: ADME, organism-based
[24] = Antiviral activity against Human respiratory syncytial virus A strain Long infected in human Hep2 cells assessed as plaque reduction […] by chloro-1-naphthol staining-based assay; type: functional
Method in brief: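 HEp-2 monolayers in 12-well plates got 0.5 ml of 200 PFU/ml RSV Long with or without serial compound dilutions. After 2 h they were overlaid with DMEM/F12, 4% FBS, 0.55% agarose plus compound and incubated 3 days. Cells were fixed in 4% paraformaldehyde for 6 h and immunostained with anti-RSV mAb (1:300), then HRP anti-mouse. Plaques were developed with 4-chloro-1-naphthol/H2O2 and counted.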

[25] = Oral bioavailability in cynomolgus monkey at 10 mg/kg; type: ADME, organism-based, Macaca fascicularis; settings: in vivo; method in brief: as §1
[26] = Volume of distribution at steady state in Wistar-Han rat at 2 mg/kg, iv or 10 mg/kg, po administered as single dose via gavage and measured up to 24 hrs by LC/MS/MS analysis; type: ADME, organism-based; settings: in vivo, read-out: Vdss; method in brief: as §3

## Cc1ccc2nc(N3CCS(=O)(=O)c4ccccc4C3)nc(NCC3(N)COC3)c2c1 [ZIRESOVIR]
[1]
  half-life: 1 h
[2]
  EC90: > 100000 nM
[3]
  half-life: 1.02 h
[4]
  AUC(0-t) at 24 h: 1440 ng·h/mL
[5]
  Cmax: 5090 ng/mL
[6]
  clearance: 36 mL/min/kg
[7]
  Activity: inactive
[8]
  EC50: 2 nM
  EC90: 3 nM
[9]
  half-life: 1.2 h
[10]
  clearance: 277 mL/min/kg
[11]
  AUC(0-t) at 24 h: 906 ng·h/mL
[12]
  Kp: 8.6
[13]
  AUC(0-t) at 24 h: 906 ng·h/mL
[14]
  Vd: 6.7 L/kg
[15]
  Vd: 3.9 L/kg
[16]
  clearance: 58 mL/min/kg
[17]
  bioavailability: 32%
[18]
  AUC at 24 h: 72400 ng·h/mL
[19]
  Tmax: 0.25 h
[20]
  inhibition: 100%
[21]
  Vd: 6.3 L/kg
[22]
  FC: >1
[23]
  half-life: 3.31 h
[24]
  EC90: 10 nM
[25]
  bioavailability: 22%
[26]
  Vd: 3.9 L/kg
